Results as given in ChEMBL document CHEMBL4270633, “Discovery of novel vinyl sulfone derivatives as anti-tumor agents with microtubule polymerization inhibitory and vascular disrupting activities” (Eur J Med Chem, 2018).
Calls of active or inactive are those of the source. The rule behind the calls is not given here.

Tests used:
[1] = system: K562; assay: Cell cycle arrest in human K562 cells assessed as accumulation at G1 phase at 0.005 uM after 48 hrs by propidium iodide staining based flow cytometry (reference value: 41.08%); assay type: functional
[2] = system: A549; assay: Antiproliferative activity against human A549 cells after 72 hrs by MTT assay; assay type: functional, cell-based; settings: A549, 72 h
In short: (§1)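 Cells seeded and held 24 h at 37 °C, 5% CO2, then exposed to a concentration series in medium with 0.1% DMSO for 72 h. MTT (5 mg/mL in PBS) added for 4 h and OD read at 490 nm. IC50 taken from dose-response curves; mean ± SD of at least three independent experiments.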

[3] = system: K562; assay: Cell cycle arrest in human K562 cells assessed as accumulation at G2 phase at 0.005 uM after 48 hrs by propidium iodide staining based flow cytometry (reference value: 9.51%); assay type: functional
[4] = system: H22; assay: Antitumor activity against mouse H22 cells implanted in ICR mouse assessed as tumor growth inhibition at 15 mg/kg, iv administered once daily for 21 consecutive days relative to control; assay type: functional; settings: read-out: TGI
In short: (§2)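 Male ICR mice, five weeks old, inoculated s.c. in the right flank with 1 × 10^6 H22 cells. After one day, randomized into groups of six. Given i.v. 15 or 30 mg/kg daily for 21 days in 10% DMF/2% Tween 80/88% saline, or 8 mg/kg every 2 days; vehicle control given i.v. Tumors excised and weighed; inhibition (%) = (1 − treated/control mean tumor weight) × 100.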

[5] = system: K562; assay: Induction of apoptosis in human K562 cells at 0.005 uM after 48 hrs by Annexin V-FITC/propidium iodide staining based flow cytometry (reference value: 1.46%); assay type: functional
In short: (§3)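 K562 cells treated 48 h at 0, 0.05, 0.1, 0.2 µM or 0, 0.005, 0.010, 0.020 µM. Washed in PBS, resuspended in Annexin V binding buffer and stained 15 min in the dark. Early plus late apoptotic fractions quantified by flow-cytometric quadrant analysis.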

[6] = system: K562; assay: Cell cycle arrest in human K562 cells assessed as accumulation at S phase at 0.01 uM after 48 hrs by propidium iodide staining based flow cytometry (reference value: 49.41%); assay type: functional
[7] = system: K562; assay: Antiproliferative activity against human K562 cells at 1 uM after 72 hrs by MTT assay; assay type: functional, cell-based
[8] = system: K562; assay: Cell cycle arrest in human K562 cells assessed as accumulation at S phase at 0.005 uM after 48 hrs by propidium iodide staining based flow cytometry (reference value: 49.41%); assay type: functional
[9] = system: K562; assay: Cell cycle arrest in human K562 cells assessed as accumulation at G2 phase at 0.02 uM after 48 hrs by propidium iodide staining based flow cytometry (reference value: 9.51%); assay type: functional
[10] = Inhibition of porcine brain tubulin polymerization after 30 mins by spectrophotometric method; parameters: species or system Sus scrofa
In short: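 Purified tubulin (2 mg/mL) in PEM buffer (80 mM PIPES pH 6.9, 0.5 mM EGTA, 2 mM MgCl2, 15% glycerol), preincubated on ice with compound or DMSO vehicle, then GTP added. Absorbance at 340 nm followed at 37 °C for 30 min. IC50 derived from area under the polymerization curve.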

[11] = system: HUVEC; assay: Antivascular activity against HUVEC assessed as reduction in wound closure after 24 hrs by phase contrast microscopic method; assay type: functional, cell-based; settings: Homo sapiens
In short: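 Scratch wounds made with a sterile 200 µL pipette tip, then treated at 0.05, 0.10, 0.20 µM or 0.005, 0.010, 0.020 µM. Phase-contrast images taken at 0 h and 24 h after treatment.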

[12] = system: K562; assay: Cell cycle arrest in human K562 cells assessed as accumulation at G1 phase at 0.01 uM after 48 hrs by propidium iodide staining based flow cytometry (reference value: 41.08%); assay type: functional
[13] = system: H22; assay: Antitumor activity against mouse H22 cells implanted in ICR mouse assessed as tumor growth inhibition at 30 mg/kg, iv administered once daily for 21 consecutive days relative to control; assay type: functional; settings: read-out: TGI; in short: as §2
[14] = system: K562; assay: Induction of apoptosis in human K562 cells at 0.01 uM after 48 hrs by Annexin V-FITC/propidium iodide staining based flow cytometry (reference value: 1.46%)
[15] = system: K562; assay: Cell cycle arrest in human K562 cells assessed as accumulation at S phase at 0.02 uM after 48 hrs by propidium iodide staining based flow cytometry (reference value: 49.41%); assay type: functional
[16] = system: K562; assay: Cell cycle arrest in human K562 cells assessed as accumulation at G1 phase at 0.02 uM after 48 hrs by propidium iodide staining based flow cytometry (reference value: 41.08%); assay type: functional
[17] = system: HepG2; assay: Antiproliferative activity against human HepG2 cells after 72 hrs by MTT assay; assay type: functional, cell-based; settings: HepG2, 72 h; in short: as §1
[18] = system: K562; assay: Antiproliferative activity against human K562 cells after 72 hrs by MTT assay; assay type: functional, cell-based; settings: K562, 72 h; in short: as §1
[19] = system: K562; assay: Induction of apoptosis in human K562 cells after 48 hrs by Annexin V-FITC/propidium iodide staining based flow cytometry; assay type: functional, cell-based; in short: as §3
[20] = system: K562; assay: Cell cycle arrest in human K562 cells assessed as accumulation at G2 phase at 0.01 uM after 48 hrs by propidium iodide staining based flow cytometry (reference value: 9.51%); assay type: functional
[21] = system: K562; assay: Disruption of microtubule network in human K562 cells at 0.005 to 0.02 uM after 24 hrs by DAPI staining based immunofluorescent microscopic method; assay type: cell-based
In short: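 K562 cells exposed for 24 h to 0.1% DMSO vehicle or to 0.05, 0.10, 0.20 µM or 0.005, 0.010, 0.020 µM. Fixed in 4% paraformaldehyde, blocked with goat serum 20 min at room temperature, then anti-α-tubulin antibody 2 h at 37 °C. Fluorescent antibody staining, DAPI nuclear counterstain, fluorescence microscopy.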

[22] = system: K562; assay: Induction of apoptosis in human K562 cells at 0.02 uM after 48 hrs by Annexin V-FITC/propidium iodide staining based flow cytometry (reference value: 1.46%); assay type: functional; in short: as §3

COc1ccc(/C=C\c2cc(OC)c(OC)c(OC)c2)cc1O [COMBRETASTATIN A4]
Activity [1]: 46.14%
IC50 [2]: 37 nM
Activity [3]: 13.84%
inhibition in vivo at 15 mg/kg [4]: 45%
Activity [5]: 25.28%
Activity [6]: 16.25%
Activity [7]: Active
Activity [8]: 40.02%
Activity [9]: 24.95%
IC50 [10]: 2170 nM
Activity [11]: Dose-dependent effect
Activity [12]: 61.16%
inhibition in vivo at 30 mg/kg [13]: 56.7%
Activity [14]: 53.05%
Activity [15]: 18.54%
Activity [16]: 56.51%
IC50 [17]: 12 nM
IC50 [18]: 21 nM
Activity [19]: Dose-dependent effect
Activity [20]: 22.59%
Activity [21]: Active
Activity [22]: 63.05%
